The results in this text go back to ChEMBL document CHEMBL4513216, “Probing the Open Global Health Chemical Diversity Library for Multistage-Active Starting Points for Next-Generation Antimalarials” (ACS Infect Dis, 2020).

Molecules are shown by their SMILES.

The series in a line: Toxicity liver stage against HepG2, at 10uM. It counts as cell-based. Set-up: test concentration 10 uM, cell line HepG2-A16-CD81EGFP. To be noted: human, HepG2-A16-CD81EGFP cells; read-out: INHIBITION
Put shortly: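 Uninfected HepG2-A16-CD81EGFP cells, 3 × 10^3 per well, 1536-well, plated on prespotted compound at 10 μM final, parasite-free screening media added to match infected plates; puromycin 10 μM positive, DMSO 0.5% negative; run in parallel with 48 h PbLuc assay at 37 °C, 5% CO2; viability by CellTiter-Glo luminescence, normalized to controls.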
Turning to `CN1C[C@H]2CCN(C(=O)NC3CCCC3)CC[C@H]2S1(=O)=O`, the cytotoxicity at 10 µM is 2.66%. Consider `O=C(N1CCOCC1)N1CC[C@H]2[C@@H]1CCC(=O)N2c1ccccc1`, for which the cytotoxicity at 10 µM is 6.53%. Regarding `CCC(=O)N1CCC(c2nc(C)ncc2-c2ccncc2)CC1`, the cytotoxicity at 10 µM turned out to be 6.04%. The same measure for `CC(=O)N1CC2(CCN(C(=O)c3ccoc3)C2)C1`: 6.47%; for `CN(C)Cc1cc(C2CCCN(S(=O)(=O)c3cccc(Cl)c3)C2)nn1C` (configuration not stated): 0.288%; for `Cc1ccc(CN2CCCC3(CCN(Cc4ccc(C)o4)C3)C2)o1` (configuration not stated): -107%.

`O=C(c1ncn2c1CNS(=O)(=O)c1ccccc1-2)N1CCCCC1`: the cytotoxicity at 10 µM amounted to 9.52%.

For the compound `Cn1cnc2c1C(COCC1CC1)CN(Cc1ccsc1)C2` (configuration not stated), the cytotoxicity at 10 µM is -5.07%. As for `CSCC(=O)N(C)Cc1ccc(N(C)C)cc1`, the figure is 8.63%.

Take `Cn1cc(Cl)cc1C(=O)N1CCCN(Cc2ccccc2)CC1`: the cytotoxicity at 10 µM was -5.19%. As for `Cc1cnc(-c2nc(O)c3c(n2)CN(C(=O)C2CC2)CC3)cn1`, the figure is -6.74%; as for `Cc1nc(CSCCC(=O)NCc2ccc(N(C)C)cc2)cs1`, -14.2%. Consider `O=C1NC2(CCN(Cc3cccnc3)CC2)CC1c1ccncc1` (configuration not stated), for which the cytotoxicity at 10 µM came to 5.33%. Regarding `O=C1NCC2(CCCN(C(=O)CCn3cnc4ccccc43)CC2)O1` (configuration not stated), the cytotoxicity at 10 µM was -4.8%.

Regarding `CCCn1cc(C(=O)N2CCCC2(C)c2nc(C)cc(N)n2)cn1` (configuration not stated), the cytotoxicity at 10 µM was -1.13%. As for `O=C(NCCNc1cnccn1)NCC1CCS(=O)(=O)C1` (configuration not stated), the cytotoxicity at 10 µM was -1.68%. `Clc1ccc2cccnc2c1CN1CCCCC1Cn1cncn1` (configuration not stated): the cytotoxicity at 10 µM turned out to be 7.63%. Turning to `Cc1cnn(CC2CN(Cc3nccn3C)CCO2)c1` (configuration not stated), the cytotoxicity at 10 µM was -2.06%. As for `COCCCNC(=O)c1cc(-c2ccc(OC)cc2)nn1C`, the figure is 1.54%; as for `Cc1noc(NC(=O)c2cccc(Br)c2)n1`, -5.3%; as for `CCOCC1CN(C(=O)c2cnoc2C)Cc2cn(C)nc21` (configuration not stated), 12.9%.

`CN(C)C(=O)c1cccc(CCNc2ccccc2S(C)(=O)=O)c1`: the cytotoxicity at 10 µM came out at 11.5%. On to `CCN1CCCCC1C(=O)Nc1cccc(-c2nnc[nH]2)c1` (configuration not stated), for which the cytotoxicity at 10 µM was 4.03%.

On to `Cc1ccc(CN2CC[C@H]3C[C@@H](c4nc(C5CC5)cs4)O[C@@H]3C2)o1`, for which the cytotoxicity at 10 µM was -4.29%. The same measure for `CN(C)C(=O)c1cn[nH]c1C1CCCN1Cc1cncn1C` (configuration not stated): -1.89%; for `O=C(c1ccccc1)N1CCO[C@@H]2CN(c3cnccn3)C[C@@H]2C1`: 0.442%. `CCCN(Cc1cccc(OCCO)c1)Cc1ccccc1OC`: the cytotoxicity at 10 µM amounted to 5.15%.

In the case of `c1ccc2c(Cc3nnc([C@H]4CCNC4)o3)c[nH]c2c1`, the cytotoxicity at 10 µM is -0.762%. The same measure for `Cc1cc(C)nc(NC2CC(=O)N(C)C2)n1` (configuration not stated): 8.61%; for `Cc1cc(C(=O)N[C@H]2COC[C@@H]2N2CCOCC2)c2ccc(F)cc2n1`: -48.2%.

With `CC1CCc2c(c3ccccc3[nH]c2=O)O1` (configuration not stated), the cytotoxicity at 10 µM was -8.41%.

Turning to `CCN(CC1CCCN(CCc2cccc(OC)c2)C1)C(=O)CCSC` (configuration not stated), the cytotoxicity at 10 µM amounted to 10.5%. As for `O=C(c1cscn1)N1CCc2[nH]nc(Nc3ccccc3)c2C1`, the figure is 7.82%; as for `COCCSCC(=O)NC1(c2cccc(Br)c2)CC1`, 13.3%; as for `CCN(C)Cc1nc(-c2ccccc2NS(C)(=O)=O)oc1C`, 3.63%. The same measure for `CCC1CCCN(Cc2nc(N)c3ccccc3n2)C1` (configuration not stated): -11.2%. The same measure for `NC(=O)CCSc1ccccc1NCc1ccc(Cl)s1`: 7.74%; for `CN(C)c1ccc(C(=O)Nc2ccn(CC(N)=O)n2)cn1`: -5.75%; for `Cc1nc(-c2cncnc2C2CCCNC2)no1` (configuration not stated): 6.88%. Turning to `CC(=O)N1CCC2(CC1)C(=O)N(CC1CCN(C)CC1)c1ccccc12`, the cytotoxicity at 10 µM worked out at 1.73%.

On to `CC1C(=O)Nc2cccnc2N1S(=O)(=O)c1cc(F)cc(F)c1` (configuration not stated), for which the cytotoxicity at 10 µM was -5.26%. Take `N#Cc1cccnc1N1CCCN(C(=O)CCn2cncn2)CC1`: the cytotoxicity at 10 µM amounted to 0.111%. The same measure for `CCc1noc(C(C)N2CCNCC2)n1` (configuration not stated): -3.46%; for `OCCCc1nncn1-c1cccc(C(F)(F)F)c1`: 6.74%; for `CCNc1nc(C(=O)N(C)Cc2nc(CC)no2)cs1`: -6.56%.

For the compound `Cc1cccc(NS(=O)(=O)c2cc(C(=O)O)oc2C)c1`, the cytotoxicity at 10 µM is -9.15%. As for `CCN(CC)Cc1cn2c(n1)CN(Cc1c(C)noc1C)CC2`, the figure is -0.0472%; as for `CCNc1ncc(C(=O)N(C)C(C)c2ccc3c(c2)OCCO3)cn1` (configuration not stated), -0.75%; as for `COCCn1c(-c2cccc(OC)c2)cnc1NC(=O)NC1CCCC1`, 12.3%. As for `COCCN1CCOCC12CCN(c1ccc(C#N)cc1)CC2`, the figure is -2.51%; as for `Cc1c(NC(=O)NC2CCOCC2)cccc1C(=O)N1CCCC1`, 12%.

For `CN(Cc1ccccc1O)C(=O)Nc1cc(F)cc(N2CCCC2)c1`, the cytotoxicity at 10 µM was 7.93%. As for `O=C(CN1CCCS1(=O)=O)Nc1ccc(OC2CCCC2)cc1`, the figure is -7.31%; as for `CC1CC(=O)c2cc(C(=O)N3CCOCC3)c(=O)[nH]c2C1` (configuration not stated), -3.06%; as for `O=C(CN1C[C@@H]2CC[C@H]1CN(Cc1ccccn1)C2)NCc1cccs1`, -24.2%. In the case of `CCCn1cnnc1CN(C)C(=O)CCC(=O)Nc1cc(C)ccc1F`, the cytotoxicity at 10 µM is 16.1%. The same measure for `COCCN1C[C@@H]2CN(C(=O)[C@H]3CCCO3)C[C@@H]2C1=O`: 5.82%; for `c1ccc2sc(CN3CCOC(Cn4cccn4)C3)nc2c1` (configuration not stated): -10.2%. The same measure for `Cc1ccoc1CNCc1nnc2n1CCCC2C(F)(F)F` (configuration not stated): 13.9%; for `Cc1nnc(NC(=O)CN2CCc3c(nc(C4CC4)n3C)C2)s1`: -8.51%. Turning to `COc1ccnc(N2CCN(C(=O)c3cnn(C)c3C3CC3)CC2)n1`, the cytotoxicity at 10 µM is -2.88%.

For the compound `Cn1cc(C(=O)Nc2ccc(CC(=O)NCC(F)(F)F)cc2)nn1`, the cytotoxicity at 10 µM worked out at 10.8%. In the case of `c1cnc2[nH]c(C3CCCC3)c(CN3CCOCC3)c2c1`, the cytotoxicity at 10 µM was -1.06%. As for `Cc1nc(C)n(CC2CCCCN2CC(=O)Nc2cc(C)on2)n1` (configuration not stated), the figure is 2.67%; as for `O=C(CC1NC(N2CCc3ccccc32)=NC1=O)Nc1ccc(Cl)cc1` (configuration not stated), 1.54%.

For `Cc1ccc(C(=O)N2CCO[C@H]3[C@H](OCCN(C)C)CC[C@@H]32)o1`, the cytotoxicity at 10 µM was -145%. The same measure for `CCOCCC(=O)NCC1CCCO1` (configuration not stated): 6.56%.

Take `N#CCCn1nc(C(F)(F)F)c2c1CCC2`: the cytotoxicity at 10 µM was -12%. As for `CN(C)S(=O)(=O)N1CCN(Cc2ccnc(N3CCCC3)n2)CC1`, the figure is -4.42%; as for `Cc1ccccc1CNCC(O)c1ccc(OC(C)C)cc1` (configuration not stated), -6.17%; as for `Cc1ccsc1-c1nccn1CCS(=O)(=O)N1CCCC1`, -3.67%. The same measure for `Cc1ccoc1C(=O)NCCOc1ccc(C(F)(F)F)cn1`: -4.02%.
